Here are results for 15 compounds from ChEMBL document CHEMBL4813978 (Bioorg Med Chem Lett, 2021).

For data set [1], the target named is T1, Muscarinic acetylcholine receptor M4 (Homo sapiens, UniProt P08173).
T1 sequence (P08173 whole entry): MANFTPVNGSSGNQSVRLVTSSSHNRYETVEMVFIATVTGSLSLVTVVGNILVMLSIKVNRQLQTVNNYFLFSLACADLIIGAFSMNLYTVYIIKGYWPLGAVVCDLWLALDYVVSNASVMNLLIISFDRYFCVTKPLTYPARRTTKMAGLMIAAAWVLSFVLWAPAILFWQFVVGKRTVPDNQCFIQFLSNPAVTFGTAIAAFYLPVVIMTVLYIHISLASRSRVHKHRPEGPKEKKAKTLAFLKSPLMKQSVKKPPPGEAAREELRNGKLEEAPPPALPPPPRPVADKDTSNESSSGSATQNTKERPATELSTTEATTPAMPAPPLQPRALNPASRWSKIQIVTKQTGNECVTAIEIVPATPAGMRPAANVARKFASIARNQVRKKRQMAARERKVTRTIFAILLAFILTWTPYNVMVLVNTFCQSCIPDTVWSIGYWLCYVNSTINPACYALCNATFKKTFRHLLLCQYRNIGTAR
Description: Agonist activity at muscarinic M4 receptor (unknown origin) expressed in CHO cells. Type of data set: functional, cell-based. A digest of the protocol: (§1)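 Agonist-mode EC50 with Emax. Emax given as mean ± SE of two or more experiments.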

Data set [2] addresses T2, Muscarinic acetylcholine receptor M2 (Homo sapiens, UniProt P08172).
T2 sequence (P08172 whole entry): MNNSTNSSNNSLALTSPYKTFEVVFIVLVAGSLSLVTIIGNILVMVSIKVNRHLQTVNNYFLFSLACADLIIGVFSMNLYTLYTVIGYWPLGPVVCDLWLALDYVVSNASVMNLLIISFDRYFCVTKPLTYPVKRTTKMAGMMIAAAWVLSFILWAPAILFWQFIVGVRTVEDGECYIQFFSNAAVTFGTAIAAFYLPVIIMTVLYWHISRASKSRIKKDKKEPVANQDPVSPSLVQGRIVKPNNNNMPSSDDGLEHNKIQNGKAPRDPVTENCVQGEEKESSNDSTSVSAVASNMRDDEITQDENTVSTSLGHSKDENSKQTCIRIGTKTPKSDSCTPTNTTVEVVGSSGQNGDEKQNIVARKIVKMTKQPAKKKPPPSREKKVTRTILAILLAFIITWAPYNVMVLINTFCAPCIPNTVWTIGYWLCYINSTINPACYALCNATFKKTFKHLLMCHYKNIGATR
Description: Agonist activity at muscarinic M2 receptor (unknown origin) expressed in CHO cells. The format is functional, cell-based. The procedure, abridged:
as §1

Data set [3] deals with T3, Muscarinic acetylcholine receptor M1 (Homo sapiens, UniProt P11229).
T3 sequence (P11229 whole entry): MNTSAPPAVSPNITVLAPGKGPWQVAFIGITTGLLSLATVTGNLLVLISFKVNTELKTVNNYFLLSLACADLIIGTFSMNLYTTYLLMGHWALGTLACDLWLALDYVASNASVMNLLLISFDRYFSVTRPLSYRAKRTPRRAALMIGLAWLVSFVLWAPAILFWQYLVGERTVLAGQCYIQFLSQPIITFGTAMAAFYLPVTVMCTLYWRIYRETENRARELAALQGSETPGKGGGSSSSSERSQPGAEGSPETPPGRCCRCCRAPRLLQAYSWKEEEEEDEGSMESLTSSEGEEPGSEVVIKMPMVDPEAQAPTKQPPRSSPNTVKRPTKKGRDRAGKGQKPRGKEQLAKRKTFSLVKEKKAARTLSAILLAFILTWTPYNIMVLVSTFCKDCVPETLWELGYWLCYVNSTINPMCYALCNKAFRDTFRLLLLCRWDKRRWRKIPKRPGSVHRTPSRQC
Briefly: Agonist activity at muscarinic M1 receptor (unknown origin) expressed in CHO cells. Type of data set: functional, cell-based.

A short description of data set [4]: Glutathione reactivity of compound assessed as compound-dGSH conjugate formation incubated by fluorescence detector. Type of data set: physicochemical. A digest of the protocol:
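Test compounds incubated with dansyl-glutathione (dGSH) and a human hepatocyte microsome fraction. The test compound–dGSH conjugate was quantified by fluorescence detection and reported as μmol/L.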

The target of data set [5] is Muscarinic acetylcholine receptor M3 (Homo sapiens, UniProt P20309). Briefly: Agonist activity at muscarinic M3 receptor (unknown origin) expressed in CHO cells. The format is functional, cell-based.
In a further data set the target is D(2) dopamine receptor (Homo sapiens, UniProt P14416). Description: Antagonist activity at human D2 receptor expressed in CHO cells assessed as inhibition of dopamine-induced calcium accumulation. The format is functional, cell-based.
For the next data set, the target named is D(1A) dopamine receptor (Homo sapiens, UniProt P21728). Description: Antagonist activity at human D1 receptor expressed in CHO cells assessed as inhibition of dopamine-induced calcium accumulation. Type of data set: functional, cell-based.
The nature of data set [6]: Drug concentration in po dosed mouse brain measured after 1 hr. Type of data set: ADME, organism-based. The conditions noted are these: read-out: Drug uptake.
A short description of data set [7]: Ratio of drug level in brain to plasma in po dosed mouse after 1 hr. Type of data set: ADME, organism-based. The note with it: read-out: BPR.
Data set [8] can be described thus: Drug concentration in po dosed mouse plasma measured after 1 hr. The format is ADME, organism-based.

D(1A) dopamine receptor, sequence (P21728 whole entry): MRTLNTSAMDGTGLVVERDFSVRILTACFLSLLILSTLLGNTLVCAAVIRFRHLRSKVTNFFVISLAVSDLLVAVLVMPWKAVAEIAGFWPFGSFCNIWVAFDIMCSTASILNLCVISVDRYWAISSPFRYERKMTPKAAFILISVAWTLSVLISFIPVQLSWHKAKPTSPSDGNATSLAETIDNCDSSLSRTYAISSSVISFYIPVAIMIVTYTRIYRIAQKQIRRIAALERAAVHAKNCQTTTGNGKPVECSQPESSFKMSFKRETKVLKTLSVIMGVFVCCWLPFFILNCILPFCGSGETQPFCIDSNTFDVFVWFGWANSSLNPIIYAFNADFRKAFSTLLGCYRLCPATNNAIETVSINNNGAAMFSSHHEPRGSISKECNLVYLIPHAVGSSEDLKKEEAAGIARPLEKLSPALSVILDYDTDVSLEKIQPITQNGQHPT
D(2) dopamine receptor, sequence (P14416 whole entry): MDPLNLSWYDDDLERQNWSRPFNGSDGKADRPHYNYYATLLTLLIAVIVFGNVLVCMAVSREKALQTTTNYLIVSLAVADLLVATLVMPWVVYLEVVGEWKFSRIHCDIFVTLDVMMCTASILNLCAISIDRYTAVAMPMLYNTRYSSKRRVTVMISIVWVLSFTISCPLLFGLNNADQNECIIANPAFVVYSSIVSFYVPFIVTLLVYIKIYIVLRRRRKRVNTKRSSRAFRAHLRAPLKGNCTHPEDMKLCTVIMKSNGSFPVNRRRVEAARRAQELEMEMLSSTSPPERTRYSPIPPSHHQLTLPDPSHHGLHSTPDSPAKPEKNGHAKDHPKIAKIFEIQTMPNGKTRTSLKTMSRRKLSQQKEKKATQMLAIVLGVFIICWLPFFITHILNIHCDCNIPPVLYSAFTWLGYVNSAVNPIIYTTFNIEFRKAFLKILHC
Muscarinic acetylcholine receptor M3, sequence (P20309 whole entry): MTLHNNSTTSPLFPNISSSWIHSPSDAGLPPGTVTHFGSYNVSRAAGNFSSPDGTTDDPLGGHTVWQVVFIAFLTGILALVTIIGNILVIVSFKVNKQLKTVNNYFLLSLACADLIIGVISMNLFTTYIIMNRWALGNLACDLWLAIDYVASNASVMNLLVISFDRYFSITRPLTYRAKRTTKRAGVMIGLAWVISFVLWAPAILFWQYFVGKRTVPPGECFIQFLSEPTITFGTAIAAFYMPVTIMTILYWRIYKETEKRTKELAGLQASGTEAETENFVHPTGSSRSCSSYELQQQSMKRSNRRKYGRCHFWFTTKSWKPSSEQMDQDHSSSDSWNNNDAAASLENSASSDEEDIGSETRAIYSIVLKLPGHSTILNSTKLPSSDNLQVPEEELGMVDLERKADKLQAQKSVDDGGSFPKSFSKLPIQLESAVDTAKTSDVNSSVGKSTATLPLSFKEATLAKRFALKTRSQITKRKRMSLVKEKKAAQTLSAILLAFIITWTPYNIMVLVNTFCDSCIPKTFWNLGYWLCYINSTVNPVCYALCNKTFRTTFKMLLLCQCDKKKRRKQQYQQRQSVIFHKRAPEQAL

For the compound `CN1CC=C(C2=Nc3cc(Cl)ccc3Nc3ccccc32)CC1`, the EC50 – broadly, the concentration at which the effect is half-maximal – in data set [1] is greater than 10 µM; in [2], greater than 10 µM; in data set [3] it was 0.35 µM; in data set [5], 0.64 µM. For the same compound, the Activity in data set [4] came out at 0.21 µmol/L.

Regarding `CCc1ccc2c(c1)C(C1=C[C@H](C)N(C)CC1)=Nc1cc(Cl)ccc1N2`, in data set [3], the EC50 was greater than 10 µM.

As for `Cc1ccc2c(c1)N=C(C1=C[C@H](C)N(C)CC1)c1cc(F)ccc1N2`, the EC50 in data set [3] is greater than 10 µM.

On to `Fc1ccc2c(c1)C(C1=CCNCC1)=Nc1cc(Cl)ccc1N2`, for which the EC50 in [1], in data set [2], in [3] and in data set [5] was greater than 10 µM throughout.

`CN1CC=C(C2=Nc3cc(Cl)ccc3Nc3ccc(F)cc32)CC1`: the EC50 in data set [1] is greater than 10 µM; in data set [2], greater than 10 µM; in data set [3], 4.7 µM; in [5], greater than 10 µM. Further, the values for the Ki on D(2) dopamine receptor and at D(1A) dopamine receptor were 0.41 µM and 0.035 µM, respectively. The Activity in [4] is 0.3 µmol/L.

Turning to `CCN1CC=C(C2=Nc3cc(Cl)ccc3Nc3ccc(F)cc32)CC1`, the half-maximal effective concentration (EC50) in data set [1] and in data set [3] was greater than 10 µM each time. Moreover, the Ki (usually the dissociation constant of the complex between target and ligand, obtained from inhibition or displacement) on D(2) dopamine receptor was 0.34 µM. The Activity in [4] was 0.27 µmol/L.

For the compound `COc1ccc2c(c1)C(C1=CCN(C)CC1)=Nc1cc(C)ccc1N2`, the EC50 in data set [1] and in [3] was greater than 10 µM in each case. Further, at D(2) dopamine receptor, the Ki came to 0.329 µM. Moreover, in [4], the Activity turned out to be 0.07 µmol/L.

`Cc1ccc2c(c1)N=C(C1=CCNCC1)c1cc(F)ccc1N2`: the concentration at 1 h in data set [6] stood at 63 nM. For the same compound, the EC50 in data set [1], in [2], in [3] and in data set [5] was greater than 10 µM each time.

Turning to `Cc1ccc2c(c1)N=C(C1=CCN(C)CC1)c1cc(C)ccc1N2`, the EC50 in data set [1] and in data set [3] was greater than 10 µM in each case. Further, the Ki on D(2) dopamine receptor is 0.694 µM; on D(1A) dopamine receptor, 0.057 µM. Moreover, in data set [4], the Activity stood at 0.22 µmol/L.

Take `CCc1ccc2c(c1)C(C1=CCN(C)CC1)=Nc1cc(C)ccc1N2`: the EC50 in [1] and in data set [3] was greater than 10 µM in each case.

Consider `Cc1ccc2c(c1)N=C(C1=CCN(C)CC1)c1cc(F)ccc1N2`, for which the concentration at 1 h in data set [6] was 1840 nM; in [8], 360 nM. Further, the EC50 in data set [1] is greater than 10 µM; in [2], greater than 10 µM; in data set [3], 0.31 µM; in data set [5] it was greater than 10 µM. Further, the Kp at 1 h in [7] turned out to be 5.2.

Take `CN1CC=C(C2=Nc3cc(F)ccc3Nc3ccc(Cl)cc32)CC1`: the EC50 in data set [1] and in data set [3] was greater than 10 µM each time. Also, the Ki at D(2) dopamine receptor amounted to 0.108 µM.

Consider `CC(C)N1CC=C(C2=Nc3cc(Cl)ccc3Nc3ccc(F)cc32)CC1`, for which the EC50 in data set [1] and in data set [3] was greater than 10 µM each time. The Activity in [4] was found to be 0.29 µmol/L.

As for `CN1CCN(C2=Nc3cc(Cl)ccc3Nc3ccccc32)CC1` [CLOZAPINE], the Activity in [4] was found to be 7.5 µmol/L.

Consider `Clc1ccc2c(c1)N=C(N1CCNCC1)c1ccccc1N2` [N-DESMETHYLCLOZAPINE], for which the Ki on D(2) dopamine receptor is 0.489 µM; at D(1A) dopamine receptor, 0.08 µM. Moreover, the results for the EC50 in data set [2], in data set [3] and in data set [5] were greater than 10 µM, 0.048 µM and 0.67 µM, respectively.
